{"data": "Results of several laboratories", "target": "Calcium/calmodulin-dependent protein kinase type 1D (CAMK1D, Homo sapiens, UniProt Q8IU85)", "note": "Each line is one published result; the experiments were not run side by side."}
{"SMILES": "CC(C)(C)c1cc(C=C(C#N)C#N)cc(Br)c1O", "assay": "enzyme activity, inhibitor", "conditions": "0.5 µM", "endpoint": "remaining activity", "value": "111%"}
{"SMILES": "Cc1nn(C)cc1-c1nc2c(N3CCN(Cc4ccc(Cl)cc4)CC3)c(Cl)cnc2[nH]1", "assay": "binding, competition with immobilised ligand", "conditions": "1 µM", "endpoint": "remaining binding", "value": "100%"}
{"SMILES": "O=c1[nH]c2ccccc2n1C1CCN(Cc2ccc(-c3[nH]c4cc5ncnc5cc4nc3-c3ccccc3)cc2)CC1", "assay": "cell-free assay", "conditions": "0.5 µM", "endpoint": "remaining signal", "value": "107%"}
{"SMILES": "Nc1ncc(-c2nc(N3CCOCC3)nc(N3CCOCC3)n2)c(C(F)F)n1", "assay": "binding, competition with immobilised ligand", "conditions": "10 µM", "endpoint": "remaining binding", "value": "100%"}
{"SMILES": "N#CC1(c2ccccn2)CCN(Cc2cc(C(=O)O)c(=O)n3ccccc23)CC1", "assay": "cell-free assay, competition with immobilised ligand", "conditions": "1 µM", "endpoint": "remaining binding", "value": "100%"}
{"SMILES": "COc1ncccc1-c1cnn2ccc(N3CCN(C(=O)OC(C)C)CC3)nc12", "assay": "binding, competition with immobilised ligand", "conditions": "1 µM", "endpoint": "remaining binding", "value": "100%"}
{"SMILES": "Cn1cncc1[C@](O)(COc1ccc(C#N)cc1-c1ccc(OC(F)(F)F)cc1)c1ccc(C#N)cc1", "assay": "cell-free assay, competition with immobilised ligand", "conditions": "1 µM", "endpoint": "remaining binding", "value": "100%"}
{"SMILES": "Cn1cc(-c2cc(F)cc(N3CCn4c(cc5c4CCCC5)C3=O)c2CO)cc(Nc2ccc(N3CCN(C4COC4)CC3)cn2)c1=O", "assay": "enzyme activity, inhibitor", "conditions": "0.1 µM", "endpoint": "inhibition", "value": "15%"}
